ChEMBL document CHEMBL1681766, “Structure and property based design of factor Xa inhibitors: pyrrolidin-2-ones with aminoindane and phenylpyrrolidine P4 motifs” (Bioorg Med Chem Lett, 2011)

How the values were obtained:
Type in all cases: ADME, organism-based
[1] = Volume of distribution at steady state in iv/po dosed Sprague-Dawley rat; conditions: in vivo, read-out: Vdss
How it was run: (§1)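 Male Sprague-Dawley rats dosed by intravenous and by oral routes. Pharmacokinetic parameters are derived from these studies.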

[2] = Half life in iv/po dosed Sprague-Dawley rat; conditions: in vivo; how it was run: as §1
[3] = Plasma clearance in iv/po dosed Sprague-Dawley rat; how it was run: as §1
[4] = Oral bioavailability in Sprague-Dawley rat; conditions: in vivo; how it was run: as §1

Compound	Vd [1] [L/kg]	half-life [2] [h]	clearance [3] [mL/min/kg]	bioavailability [4] [%]
O=C1[C@@H](NS(=O)(=O)/C=C/c2ccc(Cl)s2)CCN1c1ccc(C2CCCN2)cc1F (mixture of isomers)	0.7	3.4	2.8	52
CN1CCCC1c1ccc(N2CC[C@H](NS(=O)(=O)/C=C/c3ccc(Cl)s3)C2=O)c(F)c1 (mixture of isomers)	0.8	1.4	11	41
CN(C)C1CCc2cc(N3CC[C@H](NS(=O)(=O)/C=C/c4ccc(Cl)s4)C3=O)ccc21 (mixture of isomers)	1.1	1.7	9.5	57
CNC1CCc2cc(N3CC[C@H](NS(=O)(=O)/C=C/c4ccc(Cl)s4)C3=O)ccc21 (mixture of isomers)	0.9	5.4	2.2	–
O=C1[C@@H](NS(=O)(=O)c2ccc3cc(Cl)ccc3c2)CCN1c1ccc([C@@H]2CCCN2)cc1F	1.7	7.5	2.8	38
O=C1[C@@H](NS(=O)(=O)c2ccc3cc(Cl)ccc3c2)CCN1c1ccc([C@H]2CCCN2)cc1F	1.9	10.2	2.6	25
CN[C@@H](C)c1ccc(N2CC[C@H](NS(=O)(=O)c3ccc4cc(Cl)ccc4c3)C2=O)c(F)c1	–	–	–	> 10
O=C1[C@@H](NS(=O)(=O)c2ccc3c(Cl)c[nH]c3c2)CCN1c1ccc(C2CCCN2)cc1F (mixture of isomers)	0.8	11	1.3	< 1
CN(C)[C@@H]1CCc2cc(N3CC[C@H](NS(=O)(=O)c4ccc5cc(Cl)ccc5c4)C3=O)ccc21	1.7	3.4	7.6	27
CN(C)[C@H]1CCc2cc(N3CC[C@H](NS(=O)(=O)c4ccc5cc(Cl)ccc5c4)C3=O)ccc21	2	4.4	6	61
CNC1CCc2cc(N3CC[C@H](NS(=O)(=O)c4ccc5cc(Cl)ccc5c4)C3=O)ccc21 (mixture of isomers)	2.4	12.4	2.5	25
O=C1[C@@H](NS(=O)(=O)c2ccc3cc(Cl)ccc3c2)CCN1c1ccc(C2CCCN2)cc1F (mixture of isomers)	1.9	9	2.7	24
